Laboratory results reported in ChEMBL document CHEMBL4406821, “Novel dual inhibitors targeting CDK4 and VEGFR2 synergistically suppressed cancer progression and angiogenesis” (Eur J Med Chem, 2019).
Calls of active or inactive are those of the source. No cut-off for these calls is given here.

Key:
SiHa [1] = experiment: Induction of cell cycle arrest in human SiHa cells assessed as accumulation in G2/M phase at 80 nM incubated for 36 hrs by propidium iodide staining based flow cytometry; format: functional
Procedure, shortened: (§1)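 Cells were treated with graded concentrations for 36 h, then fixed overnight in 70% ice-cold ethanol at 4°C and resuspended in PBS. Staining used 50 µg/ml PI plus 5 µg/ml RNase at 37°C for 30 min. DNA content was analysed by FACS to give G0/G1, S and G2/M fractions.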

HeLa [2] = experiment: Inhibition of colony formation in human HeLa cells at 80 nM incubated for 5 days by crystal violet staining based light microscopy; format: functional, cell-based
Procedure, shortened: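 4 × 10^3 cells per well were cultured with graded concentrations for 5 days. Cells were then fixed with 20% methanol, stained with 0.5% crystal violet and photographed by light microscopy.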

[3] = Tmax in Sprague-Dawley rat at 10 mg/kg, iv by HPLC-MS analysis; format: ADME, organism-based; conditions: in vivo
[4] = biological target: Protein kinase C delta type (Homo sapiens) (UniProt Q05655); experiment: Inhibition of recombinant human PKCdelta (2 to end residues) at 1 uM using ERMRPRKRQGSVRRRV as substrate incubated for 40 mins in presence of [gamma-33P]-ATP by scintillation counting method relative to control
[5] = biological target: Serine/threonine-protein kinase ATR (Homo sapiens) (UniProt Q13535); experiment: Inhibition of recombinant human full length ATR at 1 uM using GST-cMyc-p53 as substrate incubated for 40 mins in presence of [gamma-33P]-ATP by scintillation counting method relative to control
Procedure, shortened: (§2)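 Tested at a single 1 uM in an outsourced commercial kinase-profiling panel, read as percent inhibition. Each value is the mean of two independent experiments.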

[6] = biological target: PAS domain-containing serine/threonine-protein kinase (Homo sapiens) (UniProt Q96RG2); experiment: Inhibition of recombinant human PASK (995 to end residues) at 1 uM using KKLNRTLSFAEPG as substrate incubated for 40 mins in presence of [gamma-33P]-ATP by scintillation counting method relative to control
Chain of PAS domain-containing serine/threonine-protein kinase (Homo sapiens) (Q96RG2 whole entry, the tested form may be a part): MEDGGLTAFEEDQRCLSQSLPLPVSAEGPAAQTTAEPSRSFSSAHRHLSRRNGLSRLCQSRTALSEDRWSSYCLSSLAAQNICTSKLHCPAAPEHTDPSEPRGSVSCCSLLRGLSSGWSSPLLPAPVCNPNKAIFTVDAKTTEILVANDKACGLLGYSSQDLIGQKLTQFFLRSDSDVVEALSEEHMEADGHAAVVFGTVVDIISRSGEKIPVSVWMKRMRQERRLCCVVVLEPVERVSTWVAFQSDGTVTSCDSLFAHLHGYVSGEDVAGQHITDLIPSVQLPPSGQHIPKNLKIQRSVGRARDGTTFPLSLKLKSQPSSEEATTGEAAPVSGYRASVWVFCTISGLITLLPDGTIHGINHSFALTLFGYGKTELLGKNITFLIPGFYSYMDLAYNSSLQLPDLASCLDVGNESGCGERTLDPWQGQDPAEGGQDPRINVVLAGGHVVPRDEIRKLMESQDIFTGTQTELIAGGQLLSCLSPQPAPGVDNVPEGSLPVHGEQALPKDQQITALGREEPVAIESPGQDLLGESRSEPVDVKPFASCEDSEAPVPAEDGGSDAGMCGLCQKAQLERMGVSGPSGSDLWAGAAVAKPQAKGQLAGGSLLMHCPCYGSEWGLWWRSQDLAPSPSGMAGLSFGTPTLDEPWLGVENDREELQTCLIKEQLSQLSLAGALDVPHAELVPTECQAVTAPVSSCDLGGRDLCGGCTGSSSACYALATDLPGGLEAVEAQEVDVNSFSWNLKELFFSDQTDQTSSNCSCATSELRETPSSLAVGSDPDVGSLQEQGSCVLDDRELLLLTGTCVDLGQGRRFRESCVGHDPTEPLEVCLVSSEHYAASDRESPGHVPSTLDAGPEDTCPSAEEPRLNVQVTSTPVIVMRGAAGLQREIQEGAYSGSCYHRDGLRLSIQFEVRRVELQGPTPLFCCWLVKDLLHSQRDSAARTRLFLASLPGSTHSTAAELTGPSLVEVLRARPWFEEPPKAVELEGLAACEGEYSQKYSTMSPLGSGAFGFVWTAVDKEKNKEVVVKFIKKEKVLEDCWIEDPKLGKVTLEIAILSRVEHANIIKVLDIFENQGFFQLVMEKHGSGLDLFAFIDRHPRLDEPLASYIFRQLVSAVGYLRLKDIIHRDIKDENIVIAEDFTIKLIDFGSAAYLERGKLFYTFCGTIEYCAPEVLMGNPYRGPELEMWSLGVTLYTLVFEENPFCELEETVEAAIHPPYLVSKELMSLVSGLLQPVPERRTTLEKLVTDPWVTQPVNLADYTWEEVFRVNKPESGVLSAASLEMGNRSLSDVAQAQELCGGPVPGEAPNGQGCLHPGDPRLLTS

[7] = biological target: Mitogen-activated protein kinase kinase kinase 20 (Homo sapiens) (UniProt Q9NYL2); experiment: Inhibition of recombinant human full length ZAK at 1 uM using MBP as substrate incubated for 40 mins in presence of [gamma-33P]-ATP by scintillation counting method relative to control
T47D [8] = experiment: Induction of apoptosis in human T47D cells assessed as decrease in Bcl2 expression at 20 to 40 nM incubated for 48 hrs by Western blot analysis; format: functional, cell-based
Procedure, shortened: (§3)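 Cancer cells were exposed to graded concentrations for 48 h, washed three times in PBS and lysed in RIPA buffer. Immunoblots were probed with anti-Rb, anti-phospho-Rb, anti-Ki67 and anti-Bcl-2, each at 1:1000. β-actin served as loading control.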

T47D [9] = experiment: Induction of cell cycle arrest in human T47D cells assessed as decrease in cell accumulation in S phase at 20 to 40 nM incubated for 36 hrs by propidium iodide staining based flow cytometry; format: functional; procedure, shortened: as §1
[10] = Clearance in Sprague-Dawley rat at 10 mg/kg, iv by HPLC-MS analysis; format: ADME, organism-based; conditions: in vivo
Procedure, shortened: (§4)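 Rats fitted with jugular vein catheters for serial blood sampling. Compound dissolved in saline with 5% (v/v) DMSO and given as a single 10 mg/kg dose iv or po after an overnight fast, n = 5 per group. Plasma isolated at once and measured by HPLC with tandem MS detection. Parameters derived by noncompartmental fitting.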

[11] = AUMC (0 to t) in Sprague-Dawley rat at 10 mg/kg, iv by HPLC-MS analysis; format: ADME, organism-based; conditions: in vivo; procedure, shortened: as §4
[12] = biological target: Serine/threonine-protein kinase PAK 4 (Homo sapiens) (UniProt O96013); experiment: Inhibition of recombinant human PAK4 (295 to end residues) at 1 uM using myelin basic protein as substrate incubated for 40 mins in presence of [gamma-33P]-ATP by scintillation counting method relative to control
Chain of Serine/threonine-protein kinase PAK 4 (Homo sapiens) (O96013 whole entry, looked up): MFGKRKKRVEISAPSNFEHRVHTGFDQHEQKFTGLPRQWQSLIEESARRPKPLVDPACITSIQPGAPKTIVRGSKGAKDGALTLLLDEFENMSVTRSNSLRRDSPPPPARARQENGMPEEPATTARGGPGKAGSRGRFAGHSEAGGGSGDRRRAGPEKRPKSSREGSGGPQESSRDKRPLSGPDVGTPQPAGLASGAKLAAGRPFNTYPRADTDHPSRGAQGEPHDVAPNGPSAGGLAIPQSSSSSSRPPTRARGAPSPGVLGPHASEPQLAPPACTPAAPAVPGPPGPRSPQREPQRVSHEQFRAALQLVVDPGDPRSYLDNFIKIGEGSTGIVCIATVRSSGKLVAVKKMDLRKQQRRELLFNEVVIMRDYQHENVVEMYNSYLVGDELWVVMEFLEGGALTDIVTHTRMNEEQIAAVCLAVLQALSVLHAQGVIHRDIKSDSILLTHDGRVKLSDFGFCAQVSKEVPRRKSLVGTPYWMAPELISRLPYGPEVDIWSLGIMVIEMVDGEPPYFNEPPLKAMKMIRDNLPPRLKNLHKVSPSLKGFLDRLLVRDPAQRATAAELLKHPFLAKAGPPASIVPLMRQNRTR

HeLa [13] = experiment: Induction of apoptosis in human HeLa cells assessed as decrease in Rb phosphorylation incubated for 48 hrs by Western blot analysis; format: functional, cell-based
Procedure, shortened: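 Cells were treated for 48 h, washed three times with PBS, and lysed in RIPA buffer. Immunoblots used anti-Rb, anti-phospho-Rb, anti-Ki67 and anti-Bcl-2 (each 1:1000), with β-actin as loading control.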

[14] = biological target: cGMP-dependent protein kinase 1 (Homo sapiens) (UniProt Q13976); experiment: Inhibition of recombinant human full length PKG1alpha at 1 uM using RRRLSFAEPG as substrate incubated for 40 mins in presence of [gamma-33P]-ATP by scintillation counting method relative to control
Chain of cGMP-dependent protein kinase 1 (Homo sapiens) (Q13976 whole entry): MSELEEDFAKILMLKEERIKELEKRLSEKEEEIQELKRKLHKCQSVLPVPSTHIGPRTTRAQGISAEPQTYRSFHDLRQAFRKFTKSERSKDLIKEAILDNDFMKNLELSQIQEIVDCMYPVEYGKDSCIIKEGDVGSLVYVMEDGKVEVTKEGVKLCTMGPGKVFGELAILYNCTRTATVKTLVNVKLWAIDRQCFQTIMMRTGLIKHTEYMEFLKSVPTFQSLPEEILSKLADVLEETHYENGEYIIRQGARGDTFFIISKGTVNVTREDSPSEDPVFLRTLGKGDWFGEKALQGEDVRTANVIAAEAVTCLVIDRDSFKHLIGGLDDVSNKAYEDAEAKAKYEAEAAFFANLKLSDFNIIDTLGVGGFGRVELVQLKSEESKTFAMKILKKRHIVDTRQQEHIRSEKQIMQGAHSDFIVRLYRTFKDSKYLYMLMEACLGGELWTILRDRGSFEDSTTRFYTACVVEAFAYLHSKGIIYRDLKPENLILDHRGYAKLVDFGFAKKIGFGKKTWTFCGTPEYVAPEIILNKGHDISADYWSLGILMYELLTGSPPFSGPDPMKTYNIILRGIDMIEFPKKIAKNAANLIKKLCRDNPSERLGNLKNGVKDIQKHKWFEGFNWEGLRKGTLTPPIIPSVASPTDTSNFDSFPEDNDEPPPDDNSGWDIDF

SiHa [15] = experiment: Induction of apoptosis in human SiHa cells assessed as decrease in Ki67 expression at 40 to 80 nM incubated for 48 hrs by Western blot analysis; format: functional, cell-based; procedure, shortened: as §3
[16] = biological target: Serine/threonine-protein kinase TAO1 (Homo sapiens) (UniProt Q7L7X3); experiment: Inhibition of recombinant human TAO1 (1 to 327 residues) at 1 uM using myelin basic protein as substrate incubated for 40 mins in presence of [gamma-33P]-ATP by scintillation counting method relative to control
[17] = biological target: Platelet-derived growth factor receptor beta (Homo sapiens) (UniProt P09619); experiment: Inhibition of recombinant human PDGFRbeta (557 to end residues) at 1 uM using poly(Glu, Tyr) 4:1 as substrate incubated for 40 mins in presence of [gamma-33P]-ATP by scintillation counting method relative to control
[18] = biological target: Casein kinase I isoform gamma-1 (Homo sapiens) (UniProt Q9HCP0); experiment: Inhibition of recombinant human CK1gamma1 (25 to 355 residues) at 1 uM using KRRRALS(p)VAS as substrate incubated for 40 mins in presence of [gamma-33P]-ATP by scintillation counting method relative to control
Chain of Casein kinase I isoform gamma-1 (Homo sapiens) (Q9HCP0 whole entry, looked up, the tested form may be a part, canonical isoform): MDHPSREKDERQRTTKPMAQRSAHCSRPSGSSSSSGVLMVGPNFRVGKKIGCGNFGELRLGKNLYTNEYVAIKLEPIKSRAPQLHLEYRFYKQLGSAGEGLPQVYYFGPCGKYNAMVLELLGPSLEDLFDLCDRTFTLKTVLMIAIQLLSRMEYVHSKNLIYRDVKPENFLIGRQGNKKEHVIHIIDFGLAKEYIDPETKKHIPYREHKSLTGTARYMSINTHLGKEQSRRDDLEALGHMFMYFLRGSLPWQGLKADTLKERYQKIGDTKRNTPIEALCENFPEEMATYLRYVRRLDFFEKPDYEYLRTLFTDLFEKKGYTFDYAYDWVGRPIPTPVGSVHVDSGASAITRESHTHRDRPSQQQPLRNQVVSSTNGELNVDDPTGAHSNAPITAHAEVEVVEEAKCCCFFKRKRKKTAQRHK
Procedure, shortened: (§5)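 Kinase panel profiling at 1 μM performed by Eurofins KinaseProfiler; percent inhibition reported as mean of two independent experiments.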

[19] = biological target: Leukocyte tyrosine kinase receptor (Homo sapiens) (UniProt P29376); experiment: Inhibition of recombinant human LTK (450 to end residues) at 1 uM using GEEPLYWSFPAKKK as substrate incubated for 40 mins in presence of [gamma-33P]-ATP by scintillation counting method relative to control; procedure, shortened: as §2
Chain of Leukocyte tyrosine kinase receptor (Homo sapiens) (P29376 whole entry): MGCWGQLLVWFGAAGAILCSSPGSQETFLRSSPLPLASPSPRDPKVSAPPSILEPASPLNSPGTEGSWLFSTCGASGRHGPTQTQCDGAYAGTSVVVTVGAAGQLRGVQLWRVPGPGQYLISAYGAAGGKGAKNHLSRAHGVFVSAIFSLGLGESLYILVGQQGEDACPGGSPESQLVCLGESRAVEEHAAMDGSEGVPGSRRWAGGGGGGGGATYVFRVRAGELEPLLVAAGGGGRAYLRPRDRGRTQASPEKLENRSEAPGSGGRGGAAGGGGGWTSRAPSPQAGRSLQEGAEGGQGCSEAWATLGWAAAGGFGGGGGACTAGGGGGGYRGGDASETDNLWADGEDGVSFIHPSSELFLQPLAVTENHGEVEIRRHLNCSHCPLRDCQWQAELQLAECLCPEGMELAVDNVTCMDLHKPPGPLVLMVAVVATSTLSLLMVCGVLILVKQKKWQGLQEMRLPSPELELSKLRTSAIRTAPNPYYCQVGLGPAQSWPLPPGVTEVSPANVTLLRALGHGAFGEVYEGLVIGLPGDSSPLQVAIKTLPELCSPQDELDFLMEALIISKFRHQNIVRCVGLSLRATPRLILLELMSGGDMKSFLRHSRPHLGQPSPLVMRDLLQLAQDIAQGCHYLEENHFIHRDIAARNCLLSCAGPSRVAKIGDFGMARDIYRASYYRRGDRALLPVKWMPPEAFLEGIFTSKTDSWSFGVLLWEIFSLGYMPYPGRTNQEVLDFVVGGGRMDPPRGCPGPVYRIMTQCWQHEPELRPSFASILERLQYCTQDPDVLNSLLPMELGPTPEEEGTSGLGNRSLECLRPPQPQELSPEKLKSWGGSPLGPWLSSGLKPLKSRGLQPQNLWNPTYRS

T47D [20] = experiment: Induction of apoptosis in human T47D cells assessed as decrease in Ki67 expression at 20 to 40 nM incubated for 48 hrs by Western blot analysis; format: functional, cell-based; procedure, shortened: as §3
[21] = biological target: Tyrosine-protein kinase HCK (Homo sapiens) (UniProt P08631); experiment: Inhibition of recombinant activated human HCK (230 to 497 residues) at 1 uM using GGMEDIYFEFMGGKKK as substrate incubated for 40 mins in presence of [gamma-33P]-ATP by scintillation counting method relative to control; procedure, shortened: as §5
Chain of Tyrosine-protein kinase HCK (Homo sapiens) (P08631 2-526 limits assumed): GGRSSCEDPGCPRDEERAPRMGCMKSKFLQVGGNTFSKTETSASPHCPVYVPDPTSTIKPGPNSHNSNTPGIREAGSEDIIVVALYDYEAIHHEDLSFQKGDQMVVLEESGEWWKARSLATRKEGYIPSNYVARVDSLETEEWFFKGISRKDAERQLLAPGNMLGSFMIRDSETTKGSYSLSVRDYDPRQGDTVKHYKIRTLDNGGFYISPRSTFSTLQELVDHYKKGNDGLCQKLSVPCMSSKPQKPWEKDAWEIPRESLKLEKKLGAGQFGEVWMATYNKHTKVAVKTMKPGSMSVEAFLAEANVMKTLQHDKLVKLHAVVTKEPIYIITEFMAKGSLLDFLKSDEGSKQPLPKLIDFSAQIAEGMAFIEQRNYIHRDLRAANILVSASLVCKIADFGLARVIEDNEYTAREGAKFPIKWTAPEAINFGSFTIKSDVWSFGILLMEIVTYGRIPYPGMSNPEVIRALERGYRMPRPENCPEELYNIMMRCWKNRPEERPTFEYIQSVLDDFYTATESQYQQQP

[22] = biological target: Casein kinase I isoform gamma-3 (Homo sapiens) (UniProt Q9Y6M4); experiment: Inhibition of recombinant human CK1gamma3 (1 to 330 residues) at 1 uM using KRRRALS(p)VAS as substrate incubated for 40 mins in presence of [gamma-33P]-ATP by scintillation counting method relative to control; procedure, shortened: as §2
Chain of Casein kinase I isoform gamma-3 (Homo sapiens) (Q9Y6M4 whole entry, looked up, the tested form may be a part, canonical isoform): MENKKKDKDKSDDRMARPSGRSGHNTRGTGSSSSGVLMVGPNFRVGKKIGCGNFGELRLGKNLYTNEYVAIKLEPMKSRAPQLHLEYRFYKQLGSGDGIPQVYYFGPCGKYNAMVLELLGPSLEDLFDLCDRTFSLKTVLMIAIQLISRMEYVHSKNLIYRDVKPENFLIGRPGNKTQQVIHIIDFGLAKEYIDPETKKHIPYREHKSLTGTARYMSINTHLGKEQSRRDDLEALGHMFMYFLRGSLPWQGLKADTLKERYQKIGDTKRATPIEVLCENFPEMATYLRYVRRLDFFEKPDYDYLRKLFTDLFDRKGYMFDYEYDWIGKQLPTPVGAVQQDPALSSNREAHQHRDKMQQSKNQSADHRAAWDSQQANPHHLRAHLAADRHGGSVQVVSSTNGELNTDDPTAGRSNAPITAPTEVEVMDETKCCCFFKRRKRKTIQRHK

SiHa [23] = experiment: Induction of apoptosis in human SiHa cells assessed as decrease in Rb phosphorylation incubated for 48 hrs by Western blot analysis; format: functional, cell-based; procedure, shortened: as §3

Compound: COc1cc2nccc(Oc3ccc(NC(=O)C4(C(=O)Nc5ccc(F)cc5)CC4)cc3)c2cc1OC [CABOZANTINIB]
- Activity (SiHa [1]): Active
- inhibition (HeLa [2]): Active

Compound: Cc1ccc(NC(=O)C2(C(=O)Nc3ccc(Nc4ncc(F)c(-c5cc(F)c6nc(C)n(C(C)C)c6c5)n4)cc3)CC2)cc1
- Tmax [3]: 5 min
- inhibition [4]: 29%
- inhibition [5]: 0%
- inhibition [6]: 19%
- inhibition [7]: 14%
- Activity (T47D [8]): Active
- Activity (T47D [9]): Active
- clearance [10]: 16.7 mL/min/kg
- AUMCt [11]: 17 mg/L.hr
- inhibition [12]: 50%
- Activity (HeLa [13]): Dose-dependent effect
- inhibition [14]: 51%
- Activity (SiHa [15]): Active
- inhibition [16]: 2%
- inhibition [17]: 6%
- inhibition [18]: 23%
- inhibition [19]: 0%
- Activity (T47D [20]): Active
- inhibition [21]: 33%
- inhibition [22]: 0%
- Activity (SiHa [23]): Dose-dependent effect
